Assay results reported in ChEMBL document CHEMBL1155323, “Synthesis, characterization and antibacterial activity of 2-[1-(5-chloro-2-methoxy-phenyl)-5-methyl-1H-pyrazol-4-yl]-5-(substituted-phenyl)-[1,3,4]oxadiazoles” (Eur J Med Chem, 2009).
≈ marks a conversion by molar mass, not a printed value.

Columns and labels:
[1] = Octanol-water partition coefficient, log P by shake flask method; assay type: physicochemical
Staphylococcus aureus [2] = assay: Antibacterial activity against Staphylococcus aureus ATCC 6538P at 100 ug/ml after 24 hrs by agar cup plate method; assay type: functional; conditions: read-out: IZ
Procedure, shortened: (§1)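 Agar well (bore) diffusion on inoculated nutrient agar with recultured organisms. Test samples prepared in 20% water in DMSO at 100 µg/mL and placed in bores. Plates incubated at 37 °C for 24 h, then the inhibition zone around each bore measured. Controls: inoculum only, and DMSO only.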

Bacillus subtilis [3] = assay: Antibacterial activity against Bacillus subtilis ATCC 6633 at 100 ug/ml after 24 hrs by agar cup plate method; assay type: functional; conditions: ATCC 6633, 24 h, read-out: IZ; procedure, shortened: as §1
Bacillus subtilis [4] = assay: Antibacterial activity against Bacillus subtilis ATCC 6633 after 24 hrs by microtitration method; assay type: functional; conditions: ATCC 6633, 24 h
Procedure, shortened: (§2)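 Strains grown in Luria broth (1% tryptone, 0.5% yeast extract, 0.5% NaCl), pH 7.2, at 37 °C for 24 h. Mid-log cells read at 540 nm and diluted to OD 0.004 (5×10^5 CFU/mL), then dispensed into microplate wells. Graded concentrations (0.2–500 µg/mL) in 20% water in DMSO added; incubated 37 °C, 24 h.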

Escherichia coli [5] = assay: Antibacterial activity against Escherichia coli ATCC 8739 after 24 hrs by microtitration method; assay type: functional; conditions: ATCC 8739, 24 h; procedure, shortened: as §2
Escherichia coli [6] = assay: Antibacterial activity against Escherichia coli ATCC 8739 at 100 ug/ml after 24 hrs by agar cup plate method; assay type: functional; conditions: ATCC 8739, 24 h, read-out: IZ; procedure, shortened: as §1
Klebsiella pneumoniae [7] = assay: Antibacterial activity against Klebsiella pneumoniae ATCC 11298 after 24 hrs by microtitration method; assay type: functional; conditions: ATCC 11298, 24 h; procedure, shortened: as §2
Klebsiella pneumoniae [8] = assay: Antibacterial activity against Klebsiella pneumoniae ATCC 11298 at 100 ug/ml after 24 hrs by agar cup plate method; assay type: functional; conditions: ATCC 11298, 24 h, read-out: IZ; procedure, shortened: as §1
Staphylococcus aureus [9] = assay: Antibacterial activity against Staphylococcus aureus ATCC 6538P after 24 hrs by microtitration method; assay type: functional; procedure, shortened: as §2

Row | logP [1] | MIC (Bacillus subtilis [4]) [µg/mL] | MIC (Escherichia coli [5]) [µg/mL] | MIC (Klebsiella pneumoniae [7]) [µg/mL] | MIC (Staphylococcus aureus [9]) [µg/mL] | SMILES | zone of inhibition at 100 µg/mL (Staphylococcus aureus [2]) [mm] | zone of inhibition at 100 µg/mL (Bacillus subtilis [3]) [mm] | zone of inhibition at 100 µg/mL (Escherichia coli [6]) [mm] | zone of inhibition at 100 µg/mL (Klebsiella pneumoniae [8]) [mm]
1 | 4.51 | 39.6 (≈ 98.7 µM) | 40 (≈ 99.7 µM) | 41 (≈ 102 µM) | 30.6 (≈ 76.3 µM) | COc1ccc(Cl)cc1-n1ncc(-c2nnc(-c3ccc(Cl)cc3)o2)c1C | 18 | 15 | 14 | 13
2 | 4.26 | 22.4 (≈ 58.2 µM) | 29.6 (≈ 76.9 µM) | 30 (≈ 78 µM) | 29.8 (≈ 77.4 µM) | COc1ccc(Cl)cc1-n1ncc(-c2nnc(-c3ccc(F)cc3)o2)c1C | 20 | 25 | 21 | 19
3 | 5.57 | 30 (≈ 68.9 µM) | 21.5 (≈ 49.3 µM) | 39.6 (≈ 90.9 µM) | 29.8 (≈ 68.4 µM) | COc1ccc(Cl)cc1-n1ncc(-c2nnc(-c3ccc(Cl)c(Cl)c3)o2)c1C | 20 | 19 | 27 | 15
4 | 6.42 | 39.6 (≈ 93 µM) | 30.8 (≈ 72.3 µM) | 42 (≈ 98.6 µM) | 40.6 (≈ 95.3 µM) | COc1ccc(Cl)cc1-n1ncc(-c2nnc(-c3ccc(C)c([N+](=O)[O-])c3)o2)c1C | 14 | 15 | 17 | 12
5 | 5.2 | 39.8 (≈ 86.6 µM) | 30.8 (≈ 67 µM) | 40 (≈ 87 µM) | 39.8 (≈ 86.6 µM) | COc1ccc(Cl)cc1-n1ncc(-c2nnc(-c3ccc(Br)c(C)c3)o2)c1C | 15 | 15 | 17 | 14
6 | 5.61 | 31.8 (≈ 73 µM) | 22.4 (≈ 51.4 µM) | 29.6 (≈ 67.9 µM) | 41 (≈ 94.1 µM) | COc1ccc(Cl)cc1-n1ncc(-c2nnc(-c3cc(Cl)cc(Cl)c3)o2)c1C | 13 | 15 | 25 | 21
7 | 4.88 | 40.6 (≈ 91.1 µM) | 39.8 (≈ 89.3 µM) | 41.6 (≈ 93.3 µM) | 30 (≈ 67.3 µM) | COc1ccc(Cl)cc1-n1ncc(-c2nnc(-c3ccc(Br)cc3)o2)c1C | 19 | 14 | 15 | 13
8 | 4.32 | 29.8 (≈ 81.2 µM) | 40.6 (≈ 111 µM) | 40.6 (≈ 111 µM) | 39.8 (≈ 109 µM) | COc1ccc(Cl)cc1-n1ncc(-c2nnc(-c3ccccc3)o2)c1C | 15 | 20 | 14 | 14
9 | 4.28 | 30 (≈ 78 µM) | 30.6 (≈ 79.5 µM) | 29.8 (≈ 77.4 µM) | 21.5 (≈ 55.9 µM) | COc1ccc(Cl)cc1-n1ncc(-c2nnc(-c3cccc(F)c3)o2)c1C | 27 | 19 | 18 | 20
10 | 5.19 | 39.6 (≈ 86.1 µM) | 40.6 (≈ 88.3 µM) | 39 (≈ 84.8 µM) | 29.8 (≈ 64.8 µM) | COc1ccc(Cl)cc1-n1ncc(-c2nnc(-c3ccc(C)c(Br)c3)o2)c1C | 20 | 15 | 14 | 15
11 | – | 3.28 (≈ 9.39 µM) | 3.88 (≈ 11.1 µM) | 4 (≈ 11.4 µM) | 3.36 (≈ 9.62 µM) | CC1(C)S[C@@H]2[C@H](NC(=O)[C@H](N)c3ccccc3)C(=O)N2[C@H]1C(=O)O [AMPICILLIN] | 31 | 32 | 30 | 30
